Beta2AR agonist: agonists of human beta-2 adrenergic receptor inducing internalization | Am2.2-beta2AR cells, FAP receptor internalization, flow cytometry | actives 0.43% (n = 340,000) | response, % (concentration not given with the values);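 active means response above a set limit, near 3 SD of response in nonfluorescent compounds, cut at about 42% in these data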
Mdm2 MdmX PPI: human Mdm2/MdmX binding inhibition. actives 3% (n = 330,000). inhibition, % at 8 µM. AID 485346. O15151+Q00987. SaOS-2 split-luciferase Mdm2/MdmX complementation, luminescence;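 active means inhibition of at least 50% at 8 µM in the primary screen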
UPR XBP1 act: activators of adaptive arm of unfolded protein response (XBP1); activation, % at 20 µM; CHO-XBP1 luciferase reporter, IRE1-XBP1 UPR activation, luminescence; percent of tunicamycin response, DMSO as zero; actives 0.33% (n = 330,000); AID 463104;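 active means versus positive control, 20 µM dose yields 30% or more activation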;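 further: 100% = tunicamycin at 10 µg/mL and 0% = DMSO only wells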
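Material: IRE1-XBP1 luciferase reporter CHO line / Quantity: one thousand reporter cells per well / Buffer or medium: F12 with 10% serum / Compound: 20 µM single concentration, DMSO 1% / Times: 6 h treatment, 37 °C / Detection: Steady-Glo luciferase glow luminescence, 10 min after reagent addition / Benchmarks: tunicamycin high, DMSO low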
Dynein cargo inh: dynein cargo transport inhibition | 3617.4 mouse cells, GR-EGFP nuclear translocation imaging; test concentration mostly 20 µM; stimulated with dexamethasone, 1 µM; hits give low values | z-score, hits read low | actives 0.47% (n = 220,000) | AID 1381;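 active means plate z-score of nuclear minus cytoplasmic receptor signal below a set negative limit, without overly bright fluorescence or cell loss, cut at about -3.5 in these data, passing the limit was not always enough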;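 further: z-score of nuclear minus cytoplasmic ring GR-EGFP intensity difference per well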
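Buffer or medium: Induction medium lacking tetracycline, stripped serum | Also added: Dexamethasone agonist, 1.0 µM final, for 30 min | Timing: 48 h induction, 1 h compound, 30 min dex at 37 °C | Detection: Formaldehyde fixation, Hoechst nuclear stain, 10x automated fluorescence imaging | Measure: Nuclear versus cytoplasmic GR-EGFP signal, averaged per well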
MDM2 E3 inh: Mdm2 E3 ligase (human) inhibition; Q00987; cell-based MDM2 ubiquitination luciferase reporter, 2 h; 0 = plate control, 100 = twice control, blank-subtracted; signal enhancement, % at 5 µM; actives 0.11% (n = 210,000);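 active means signal enhancement of 30% or more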;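 further: luminescence tracks abundance of the self-degrading MDM2-luciferase fusion protein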
Target sequence (Q00987 whole entry, looked up, the tested form may be a part): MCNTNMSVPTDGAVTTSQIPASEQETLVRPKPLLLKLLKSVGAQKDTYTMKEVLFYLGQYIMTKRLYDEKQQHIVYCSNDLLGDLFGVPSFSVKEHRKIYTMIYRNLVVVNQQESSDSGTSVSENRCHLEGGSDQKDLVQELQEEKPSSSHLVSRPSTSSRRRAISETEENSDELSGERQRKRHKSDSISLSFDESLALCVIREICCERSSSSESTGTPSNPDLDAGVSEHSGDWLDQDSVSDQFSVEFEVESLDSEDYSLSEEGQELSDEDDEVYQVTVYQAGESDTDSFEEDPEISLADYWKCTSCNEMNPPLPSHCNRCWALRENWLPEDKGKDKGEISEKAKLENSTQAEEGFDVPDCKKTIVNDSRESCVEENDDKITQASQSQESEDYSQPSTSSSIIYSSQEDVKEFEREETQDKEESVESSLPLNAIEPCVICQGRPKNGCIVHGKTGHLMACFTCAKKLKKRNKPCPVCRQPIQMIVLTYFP
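Assay system: mammalian cells stably expressing self-ubiquitinating, self-degrading MDM2 E3–luciferase fusion. Quantity: 2000 cells in each well. Medium: DMEM culture medium. Compound dosing: single-point 5 µM. Timing: cell settling 4 h, compound treatment 2 h, both 37 °C. Technique: luciferase luminescence. Read-out basis: percent signal gain over controls, blank-subtracted. Benchmarks: plate controls and plate blanks.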
UPR CHOP act: activators of apoptotic arm of unfolded protein response (CHOP); CHO-CHOP luciferase reporter, UPR activation, luminescence; percent of tunicamycin response over DMSO baseline; activation, % at 10 µM; actives 0.34% (n = 330,000);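 active means at 10 µM dose, activation of 40% or more, normalized to positive control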;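 further: 100% = tunicamycin at 10 µg/mL and 0% = DMSO alone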
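Assay system: CHO-CHOP cells, stable luciferase reporter of PERK-eIF2a-CHOP signalling / Buffer or medium: F12 plus 10% serum / Compound dosing: one dose, 10 µM in 0.5% DMSO / Times: 6 h compound treatment, 37 °C / Technique: luciferase luminescence / Read-out: % reporter activation, DMSO baseline versus tunicamycin full activation / Benchmarks: tunicamycin and DMSO controls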
Beta2AR ag CP1: activates human beta-2 adrenergic receptor; actives 25% (n = 1,100); percent response (surface receptor), % at 10 µM; Am2.2-beta2AR cells, FAP surface receptor, flow cytometry; hits give low values; shares compounds with Beta2AR agonist; AID 540358;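 active means surface receptor percent response at or below 58%, roughly 3 SD from nonfluorescent compounds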
B2AR FAP counter: fluorescence artifact in beta-2AR agonist FAP counterscreen; calls only at 10 µM; shares compounds with Beta2AR agonist; Am2.2 cells, FAP fluorogen flow cytometry; hits give low values; 1,100 tested, under 10 active;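 active means percent response below a set limit in fluorescence channel 1 and below 50% in channel 8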
The depositor's hits bear a star; i = inactive; . = not tested or not shown; + = active, no number; ! = not confirmed by another sample. In the library only some 3.7% were active in any assay of this set; here they are far more common.

SMILES | Beta2AR agonist | Mdm2 MdmX PPI | UPR XBP1 act | Dynein cargo inh | MDM2 E3 inh | UPR CHOP act | Beta2AR ag CP1 | B2AR FAP counter
CC(=O)c1oc2ccccc2c1NC(=O)CCCN1C(=O)c2ccccc2C1=O | 68* | 5 | -2 | 0.31 | -11 | -2 | 101 | i
CCOC(=O)C1=C(C)NC(C)=C(C(=O)OC)C1c1cccc([N+](=O)[O-])c1 (stereo unspecified) | -12 | 30 | -8 | 0.61 | . | 5 | . | .
CC(C)Cc1nc2sc3c(NCc4ccco4)ncnc3c2c2c1COC(C)(C)C2 | 65* | 26 | 3 | 0.4 | -13 | 2 | 28* | i
COC(=O)CCN1CCc2cc(N=Nc3ccc([N+](=O)[O-])cc3)ccc21 | 0 | 45 | 2 | 0.41 | -21 | 2 | . | .
COc1ccc(-c2cc(C)no2)cc1S(=O)(=O)N(C)c1ccc(C)c(C)c1 | -15 | 15 | 0 | . | . | 3 | . | .
C=CCN1C(=O)c2ccc(C(=O)N(CCOC)c3c(N)n(CCCC)c(=O)[nH]c3=O)cc2C1=O | -1 | 3 | 0 | . | . | 1 | . | .
COc1ccccc1C(=O)Nc1ccc(S(=O)(=O)N2CCCCC2c2cccnc2)cc1 (stereo unspecified) | -16 | 10 | -1 | 0.33 | -5 | -1 | 133 | i
Cc1ccc(CS(=O)(=O)c2nc3c(c(N(C)C)n2)CCCC3)cc1 | 73* | 3 | 0 | 0.76 | -5 | -1 | 27* | i
CCOC(=O)c1cc(NC(=O)N(C)C2CCCCC2)c(C)nc1C | 48* | 10 | 2 | . | . | 0 | 106 | i
CCOC(=O)c1cnc(-n2nc(C)cc2C)nc1Nc1ccc(OC)cc1 | -14 | -28 | 18 | -1.4 | -3 | 30 | . | .
O=C(CN1CCN(Cc2ccccc2)CC1)Nc1ccc(N2CCOCC2)cc1 | 50* | 20 | -2 | -0.39 | -16 | 0 | 118 | i
Cc1ccc2nc(C)cc(C(=O)OCC(=O)c3ccc(Cl)c([N+](=O)[O-])c3)c2c1 | 53* | -3 | -1 | -0.97 | -11 | 4 | 109 | i
Cn1c(=O)c2c(SCc3ccccc3)nc(-c3ccco3)nc2n(C)c1=O | . | . | . | -0.37 | -17 | . | . | .
CCOC(=O)N1CCN(c2nnc(-c3ccc(C)cc3)c3ccccc23)CC1 | 45* | -5 | -4 | . | . | 3 | 33* | i
CC1(C)Cc2c(c(N3CCOCC3)nc3sc4c(NCCN)ncnc4c23)CO1 | 105* | . | . | . | . | . | 10* | i
C/C(=N\NC(N)=S)c1ccc2c(c1)OCCO2 | 0 | -21 | 5 | -0.69 | -9 | 2 | . | .
Cc1nnsc1C(=O)NC1CCCc2c1cnn2-c1ccc(C(C)(C)C)cc1 (stereo unspecified) | 16 | 23 | -4 | . | . | 6 | . | .
COC(CNC(=O)c1cn(C)c2ccc(S(=O)(=O)N(C)C3CCCCC3)cc2c1=O)OC | 0 | 17 | -4 | . | . | 2 | . | .
COc1cc(C(=O)Nc2nc3ccccc3s2)ccc1OCc1c(C)noc1C | 53* | 40 | 4 | 0.66 | -10 | 1 | 108 | i
CC1CCN(c2ccc3c(c2)S(=O)(=O)c2cccc(C(=O)NC4CCCCC4)c2C3=O)CC1 | 2 | 0 | 0 | . | . | 7 | . | .
CC1(c2ccc(Cl)cc2)NC(=O)N(CN2CCOCC2)C1=O (stereo unspecified) | -2 | 10 | 17 | . | . | -1 | . | .
Cc1csc(SC(C)c2nc3scc(-c4ccccc4)c3c(=O)[nH]2)n1 (stereo unspecified) | 7 | 7 | -1 | -0.88 | . | 1 | . | .
N/C(=N\OC(=O)c1cccc2ccccc12)c1cccnc1 | -1 | 48 | 6 | -0.22 | 5 | 4 | . | .
COc1ccc(OC)c(S(=O)(=O)Nc2cc(OC)c(Cl)cc2OC)c1 | 15 | 11 | -3 | -1.5 | -1 | -2 | . | .
CCn1nc(NS(=O)(=O)c2ccc(NC(C)=O)cc2)c2cc3ccc(C)cc3nc21 | 15 | -3 | -3 | . | . | 2 | . | .
SMILES | Beta2AR agonist | Mdm2 MdmX PPI | UPR XBP1 act | Dynein cargo inh | MDM2 E3 inh | UPR CHOP act | Beta2AR ag CP1 | B2AR FAP counter
Cc1csc(NC(=O)CCc2c(C)nc3cc(-c4ccc(Cl)cc4)nn3c2C)n1 | 63* | 14 | 2 | 0.72 | . | -1 | 69 | i
COc1ccc(OC[C@@H](O)CNC(=O)c2cccc3c2C(=O)c2ccc(-c4ccc(F)cc4OCc4ccccc4)cc2S3(=O)=O)cc1 | -7 | 13 | -1 | . | . | 5 | . | .
Cc1cccc(CN2CCN(C(=O)CN(C)C(C)C(=O)Nc3ccc(C(N)=O)cc3)CC2)c1 (stereo unspecified) | 4 | 10 | 0 | . | . | 1 | . | .
COc1cc(C)c(S(=O)(=O)NOCc2ccccc2)c(C)c1C | -1 | -2 | -4 | . | . | 2 | . | .
COCCCNc1ncnc2c1sc1nc(-c3ccco3)c3c(c12)CC(C)(C)OC3 | 99* | 13 | 10 | 1.2 | -7 | 9 | 20* | i
Cc1ccc(NC(=O)CSc2ccc3nnc(CCNC(=O)c4ccccc4)n3n2)c(C)c1 | 62* | -24 | 2 | 0.46 | -9 | 0 | 111 | i
O=C(CS(=O)c1ccc(C(F)(F)F)cc1[N+](=O)[O-])Oc1ccc(Cl)cc1 (stereo unspecified) | 12 | 18 | -1 | 0.57 | -2 | -3 | . | .
Cc1ccncc1CNC(=O)c1ccccc1 | 0 | . | . | . | . | . | . | .
Cc1ccnc(NC(=O)CCN2C(=O)c3ccccc3S2(=O)=O)n1 | 1 | 10 | -1 | . | . | 1 | . | .
O=C(NCCCn1ccnc1)c1ccc(S(=O)(=O)N2CCCCCC2)cc1 | -2 | 9 | 0 | 0.94 | -10 | -3 | . | .
CC(=O)N1CCc2cc(C(=O)CN3CCN(c4cccc(Cl)c4)CC3)ccc21 | 57* | 12 | -2 | -0.75 | -17 | 0 | 9.1* | i
CCCCOc1cccc(C(=O)Nc2ccc(NC(=O)c3cccs3)cc2)c1 | 79* | 29 | 1 | . | . | 1 | 21* | i
Cc1ccc(C(=O)Nc2ccc3ccccc3n2)cc1 | 1 | -133 | -4 | . | . | 1 | . | .
COc1cc(CNCCO)cc(Cl)c1OCc1ccccc1Cl | 48* | 25 | 8 | 1.5 | -2 | -1 | 99 | i

High-throughput results deposited in PubChem by several laboratories.
